Where two headings read alike, the source gives them in different places.
What was measured:
[1] = test system: MMP-2; assay: PrAMA inference of MMP-2 activity in PDAC cell lines; type: cell-based, human; conditions: Panc1_A8 cells, 1 µM, 24 hours, relative to vehicle
Procedure, shortened: (§1)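 Cells were cultured in duplicate for 24 h in serum-free, phenol-red-free DMEM, and medium and sucrose-buffer membrane fractions were collected. […] Activities were inferred from fold-change cleavage rates against purified-enzyme specificity matrices, in three repeats. Panc1_A8 received 1 uM test compound for 24 h versus vehicle; AsPC-1 knockdowns were compared with shCtrl.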

[2] = test system: MMP-14; assay: PrAMA inference of MMP-14 activity in PDAC cell lines; type: cell-based, human; conditions: Panc1_A8 cells, 1 µM, 24 hours, relative to vehicle
Procedure, shortened: as §1

[3] = molecular target: T1, ADAM8 (Homo sapiens, UniProt P78325); assay: PrAMA inference of ADAM8 activity in PDAC cell lines; type: cell-based; conditions: Panc1_A8 cells, 1 µM, 24 hours, relative to vehicle
T1 sequence (P78325 17-824): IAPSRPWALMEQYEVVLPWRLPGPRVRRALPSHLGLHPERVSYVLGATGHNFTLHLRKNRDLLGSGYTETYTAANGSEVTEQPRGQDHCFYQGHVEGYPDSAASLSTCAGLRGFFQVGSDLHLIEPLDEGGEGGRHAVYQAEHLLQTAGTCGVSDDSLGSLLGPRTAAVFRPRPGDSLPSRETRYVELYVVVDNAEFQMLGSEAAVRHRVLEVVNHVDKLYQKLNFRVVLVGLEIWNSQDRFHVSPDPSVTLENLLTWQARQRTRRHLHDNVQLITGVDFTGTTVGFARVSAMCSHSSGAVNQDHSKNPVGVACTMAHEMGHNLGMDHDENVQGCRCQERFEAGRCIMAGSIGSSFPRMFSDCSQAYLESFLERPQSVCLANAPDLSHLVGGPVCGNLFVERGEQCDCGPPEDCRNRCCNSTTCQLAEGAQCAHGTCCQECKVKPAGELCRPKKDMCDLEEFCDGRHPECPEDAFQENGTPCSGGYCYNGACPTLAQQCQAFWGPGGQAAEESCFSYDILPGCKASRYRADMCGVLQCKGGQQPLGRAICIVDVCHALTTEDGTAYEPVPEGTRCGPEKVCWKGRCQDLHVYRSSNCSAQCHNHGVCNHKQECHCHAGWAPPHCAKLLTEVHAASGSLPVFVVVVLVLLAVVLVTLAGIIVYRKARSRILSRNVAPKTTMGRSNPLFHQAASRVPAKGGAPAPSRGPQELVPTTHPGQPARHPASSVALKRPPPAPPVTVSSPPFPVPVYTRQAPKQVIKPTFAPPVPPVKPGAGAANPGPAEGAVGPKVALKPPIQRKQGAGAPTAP

[4] = molecular target: T1, ADAM8; type: cell-based
[5] = molecular target: T2, ADAM8 (Homo sapiens, UniProt P78325); type: biochemical
T2 sequence (P78325 17-497): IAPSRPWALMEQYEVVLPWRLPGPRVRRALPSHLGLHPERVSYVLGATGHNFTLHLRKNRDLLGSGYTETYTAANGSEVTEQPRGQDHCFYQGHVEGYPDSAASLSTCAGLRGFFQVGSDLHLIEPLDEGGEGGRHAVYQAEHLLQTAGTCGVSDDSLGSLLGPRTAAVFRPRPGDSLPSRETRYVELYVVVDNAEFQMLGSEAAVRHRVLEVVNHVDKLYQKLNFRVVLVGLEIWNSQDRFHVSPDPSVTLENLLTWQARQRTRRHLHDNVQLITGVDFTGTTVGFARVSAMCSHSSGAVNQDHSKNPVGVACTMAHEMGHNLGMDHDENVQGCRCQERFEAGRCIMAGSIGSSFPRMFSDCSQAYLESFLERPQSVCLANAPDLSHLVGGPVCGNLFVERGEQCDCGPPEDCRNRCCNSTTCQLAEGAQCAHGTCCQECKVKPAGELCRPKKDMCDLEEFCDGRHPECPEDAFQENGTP

[6] = test system: Panc1_A8 cells; assay: Invasion assay of Panc1_A8 cells; type: cell-based, human; conditions: matrigel, 10 µM, 18h
Procedure, shortened: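 Panc1_ctrl and Panc1_A8 cells were run in duplicate with the ERK1/2 inhibitor U0126 (10 uM) for 18 h. Invasiveness is expressed relative to control. Statistics were by ANOVA and Student's t-test.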

[7] = test system: ERK1/2 phosphorylation; assay: Western blot of ERK1/2 phosphorylation in Panc1 cells; type: cell-based, human; conditions: Panc1_A8 cells; BK-1361 500 nM; U0126 10 µM
Procedure, shortened: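 ERK1/2 phosphorylation in Panc1_ctrl and Panc1_A8 cell lysates was detected by western blot with antibodies against the phosphorylated kinase forms, with or without 500 nM test compound.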

ADAM8 activity (PrAMA), Panc1_A8 [3]	IC50 [4]	IC50 [5]	Compound	MMP-2 activity (PrAMA), Panc1_A8 [1]	MMP-14 activity (PrAMA), Panc1_A8 [2]	invasion of Panc1_A8 cells (ERK1/2 inhibitor) [6]	ERK1/2 phosphorylation (pERK1/2) [7]
reduced	0.057 ± 0.006 µM		CNC(=O)[C@H](Cc1ccccc1)NC(=O)[C@H](CC(C)C)[C@H](CSc1cccs1)C(=O)NO [BB-94, Batimastat]	reduced	reduced		
	1.25 ± 0.103 µM	1.05 ± 0.154 µM	CNC(=O)[C@@H](NC(=O)[C@H](CC(C)C)[C@H](O)C(=O)NO)C(C)(C)C [BB-2516, Marimastat]				
not affected			N#CC(=C(/N)Sc1ccccc1N)/C(C#N)=C(/N)Sc1ccccc1N [U0126]	slight effect	greater effect	decreased invasion	blocked ERK1/2 phosphorylation
